Laboratory results from ChEMBL document CHEMBL3244330, “Structure--activity relationships of n-substituted dopamine and 2-amino-6,7-dihydroxy-1,2,3,4-tetrahydronaphthalene analogues: behavioral effects in lesioned and reserpinized mice” (J Med Chem, 1979).
Calls of active or inactive are those of the source. The rule behind the calls is not given here.

Legend:
Mus musculus [1] = assay: Postural effect on caudectomized Swiss albino mouse assessed as latency to onset time of asymmetric postural effect at 67.8 mg/kg, ip; type: functional; details: route intraperitoneal
Method in brief: (§1)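 Male Swiss albino Hale-Stoner mice with a right caudectomy made by suction. A lesion was accepted if the mouse responded to apomorphine 4 weeks after surgery. Compounds were dissolved in 0.9% saline and injected ip at random into groups of six, with a maximum dose of 0.348 mmol/kg. 18 mice were used per compound, and mice were retested after 5–6 day intervals. Onset and duration of the asymmetric posture are reported as mean ± SE from six animals.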

Mus musculus [2] = assay: Reversal of reserpine-induced catalepsy in ip dosed Swiss albino (CD1) mouse; type: functional
Method in brief: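 Male Swiss albino CD1 mice, 5 weeks old, got reserpine 5 mg/kg ip, then α-MTM 250 mg/kg ip 17 h later, then the test drug ip 4 h after that. Catalepsy was scored by the rubber-stopper test (time to step off the stopper). At least four doses were used, with ≥8 mice per dose. ED50 was taken from a log-probit plot of percent responders against dose.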

Mus musculus [3] = assay: Postural effect on caudectomized Swiss albino mouse assessed as time duration of asymmetric posture at 45.2 mg/kg, ip; type: functional; details: route intraperitoneal; method in brief: as §1
Mus musculus [4] = assay: Postural effect on caudectomized Swiss albino mouse assessed as latency to onset time of asymmetric postural effect at 45.2 mg/kg, ip; type: functional; details: route intraperitoneal; method in brief: as §1
Mus musculus [5] = assay: Postural effect on caudectomized Swiss albino mouse assessed as time duration of asymmetric posture at 22.6 mg/kg, ip; type: functional; details: route intraperitoneal; method in brief: as §1
Mus musculus [6] = assay: Postural effect on caudectomized Swiss albino mouse assessed as latency to onset time of asymmetric postural effect at 22.6 mg/kg, ip; type: functional; details: route intraperitoneal; method in brief: as §1
Mus musculus [7] = assay: Postural effect on caudectomized Swiss albino mouse assessed as time duration of asymmetric posture at 67.8 mg/kg, ip; type: functional; details: route intraperitoneal
Method in brief: (§2)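 Male Swiss albino Hale-Stoner mice given a right caudectomy by suction. The lesion counted as successful if the mice reacted to apomorphine 4 weeks later. Drug was given ip in 0.9% saline, up to 0.348 mmol/kg, to randomised groups of six, with 5-6 days before reuse. Onset and duration of asymmetric posture are reported as mean ± SE from six animals.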

Mus musculus [8] = assay: Postural effect on caudectomized Swiss albino mouse assessed as latency to onset time of asymmetric postural effect at 30.4 mg/kg, ip; type: functional; details: route intraperitoneal
Method in brief: (§3)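 Male Swiss albino Hale-Stoner mice with right caudectomy by suction, used if responsive to apomorphine 4 weeks post-lesion. Compound in 0.9% saline given ip, maximum 0.348 mmol/kg. 18 mice per compound in random groups of six, retested after 5–6 day intervals. Onset latency and duration of asymmetric posture recorded; mean ± SE from six animals.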

Mus musculus [9] = assay: Postural effect on caudectomized Swiss albino mouse assessed as time duration of asymmetric posture at 30.4 mg/kg, ip; type: functional; details: route intraperitoneal; method in brief: as §3
Mus musculus [10] = assay: Postural effect on caudectomized Swiss albino mouse assessed as time duration of asymmetric posture at 60.8 mg/kg, ip; type: functional; details: route intraperitoneal; method in brief: as §3
Mus musculus [11] = assay: Postural effect on caudectomized Swiss albino mouse assessed as latency to onset time of asymmetric postural effect at 60.8 mg/kg, ip; type: functional; details: route intraperitoneal; method in brief: as §3
Mus musculus [12] = assay: Postural effect on caudectomized Swiss albino mouse assessed as latency to onset time of asymmetric postural effect at 100.5 mg/kg, ip; type: functional, organism-based; set-up: dose 100.5 mg/kg; method in brief: as §1
Mus musculus [13] = assay: Postural effect on caudectomized Swiss albino mouse assessed as latency to onset time of asymmetric postural effect at 32.3 mg/kg, ip; type: functional; details: route intraperitoneal; method in brief: as §1
Mus musculus [14] = assay: Postural effect on caudectomized Swiss albino mouse assessed as latency to onset time of asymmetric postural effect at 96.9 mg/kg, ip; type: functional; details: route intraperitoneal; method in brief: as §1
Mus musculus [15] = assay: Postural effect on caudectomized Swiss albino mouse assessed as time duration of asymmetric posture at 64.6 mg/kg, ip; type: functional; details: route intraperitoneal; method in brief: as §2
Mus musculus [16] = assay: Postural effect on caudectomized Swiss albino mouse assessed as time duration of asymmetric posture at 96.9 mg/kg, ip; type: functional; details: route intraperitoneal; method in brief: as §2
Mus musculus [17] = assay: Postural effect on caudectomized Swiss albino mouse assessed as latency to onset time of asymmetric postural effect at 64.6 mg/kg, ip; type: functional; details: route intraperitoneal; method in brief: as §1
Mus musculus [18] = assay: Postural effect on caudectomized Swiss albino mouse assessed as time duration of asymmetric posture at 32.3 mg/kg, ip; type: functional; details: route intraperitoneal; method in brief: as §1
Mus musculus [19] = assay: Postural effect on caudectomized Swiss albino mouse assessed as time duration of asymmetric posture at 78.9 mg/kg, ip; type: functional; details: route intraperitoneal; method in brief: as §2
Mus musculus [20] = assay: Postural effect on caudectomized Swiss albino mouse assessed as latency to onset time of asymmetric postural effect at 105.1 mg/kg, ip; type: functional; details: route intraperitoneal; method in brief: as §1
Mus musculus [21] = assay: Postural effect on caudectomized Swiss albino mouse assessed as latency to onset time of asymmetric postural effect at 92 mg/kg, ip; type: functional; details: route intraperitoneal; method in brief: as §1
Mus musculus [22] = assay: Postural effect on caudectomized Swiss albino mouse assessed as latency to onset time of asymmetric postural effect at 52.6 mg/kg, ip; type: functional, organism-based; set-up: dose 52.6 mg/kg; method in brief: as §1
Mus musculus [23] = assay: Postural effect on caudectomized Swiss albino mouse assessed as latency to onset time of asymmetric postural effect at 78.9 mg/kg, ip; type: functional; details: route intraperitoneal; method in brief: as §1
Mus musculus [24] = assay: Postural effect on caudectomized Swiss albino mouse assessed as latency to onset time of asymmetric postural effect at 26.3 mg/kg, ip; type: functional, organism-based; set-up: dose 26.3 mg/kg; method in brief: as §1
Mus musculus [25] = assay: Postural effect on caudectomized Swiss albino mouse assessed as time duration of asymmetric posture at 105.1 mg/kg, ip; type: functional; details: route intraperitoneal; method in brief: as §1
Mus musculus [26] = assay: Postural effect on caudectomized Swiss albino mouse assessed as time duration of asymmetric posture at 92 mg/kg, ip; type: functional; details: route intraperitoneal; method in brief: as §2
Mus musculus [27] = assay: Reversal of reserpine-induced catalepsy in Swiss albino (CD1) mouse at 0.348 mmol/kg, ip; type: functional, organism-based
Mus musculus [28] = assay: Postural effect on caudectomized Swiss albino mouse assessed as latency to onset time of asymmetric postural effect at 85 mg/kg, ip; type: functional, organism-based; set-up: dose 85 mg/kg; method in brief: as §1
Mus musculus [29] = assay: Postural effect on caudectomized Swiss albino mouse assessed as latency to onset time of asymmetric postural effect at 102.2 mg/kg, ip; type: functional, organism-based; set-up: dose 102.2 mg/kg; method in brief: as §3
Mus musculus [30] = assay: Postural effect on caudectomized Swiss albino mouse assessed as latency to onset time of asymmetric postural effect at 56 mg/kg, ip; type: functional; details: route intraperitoneal; method in brief: as §1
Mus musculus [31] = assay: Postural effect on caudectomized Swiss albino mouse assessed as latency to onset time of asymmetric postural effect at 28 mg/kg, ip; type: functional; details: route intraperitoneal; method in brief: as §1
Mus musculus [32] = assay: Postural effect on caudectomized Swiss albino mouse assessed as time duration of asymmetric posture at 28 mg/kg, ip; type: functional; details: route intraperitoneal; method in brief: as §1
Mus musculus [33] = assay: Postural effect on caudectomized Swiss albino mouse assessed as time duration of asymmetric posture at 56 mg/kg, ip; type: functional; details: route intraperitoneal; method in brief: as §2
Mus musculus [34] = assay: Postural effect on caudectomized Swiss albino mouse assessed as latency to onset time of asymmetric postural effect at 47.6 mg/kg, ip; type: functional; details: route intraperitoneal; method in brief: as §1
Mus musculus [35] = assay: Postural effect on caudectomized Swiss albino mouse assessed as latency to onset time of asymmetric postural effect at 71.4 mg/kg, ip; type: functional; details: route intraperitoneal; method in brief: as §1
Mus musculus [36] = assay: Postural effect on caudectomized Swiss albino mouse assessed as time duration of asymmetric posture at 71.4 mg/kg, ip; type: functional; details: route intraperitoneal; method in brief: as §2
Mus musculus [37] = assay: Postural effect on caudectomized Swiss albino mouse assessed as time duration of asymmetric posture at 23.8 mg/kg, ip; type: functional; details: route intraperitoneal; method in brief: as §1
Mus musculus [38] = assay: Postural effect on caudectomized Swiss albino mouse assessed as time duration of asymmetric posture at 47.6 mg/kg, ip; type: functional; details: route intraperitoneal; method in brief: as §1
Mus musculus [39] = assay: Postural effect on caudectomized Swiss albino mouse assessed as latency to onset time of asymmetric postural effect at 23.8 mg/kg, ip; type: functional; details: route intraperitoneal; method in brief: as §1
Mus musculus [40] = assay: Postural effect on caudectomized Swiss albino mouse assessed as latency to onset time of asymmetric postural effect at 91.2 mg/kg, ip; type: functional, organism-based; set-up: dose 91.2 mg/kg; method in brief: as §3
Mus musculus [41] = assay: Postural effect on caudectomized Swiss albino mouse assessed as latency to onset time of asymmetric postural effect at 50 mg/kg, ip; type: functional; details: route intraperitoneal; method in brief: as §1
Mus musculus [42] = assay: Postural effect on caudectomized Swiss albino mouse assessed as time duration of asymmetric posture at 50 mg/kg, ip; type: functional; details: route intraperitoneal; method in brief: as §2
Mus musculus [43] = assay: Postural effect on caudectomized Swiss albino mouse assessed as latency to onset time of asymmetric postural effect at 25 mg/kg, ip; type: functional; details: route intraperitoneal; method in brief: as §1
Mus musculus [44] = assay: Postural effect on caudectomized Swiss albino mouse assessed as time duration of asymmetric posture at 25 mg/kg, ip; type: functional; details: route intraperitoneal; method in brief: as §1

Compound `CCCN(CC)CCc1ccc(O)c(O)c1.Cl` has a Time (Mus musculus [1]) of 3.6 min, an ED50 (Mus musculus [2]) of 33 mg/kg and a Time (Mus musculus [3]) of 6.3 min. For the same compound, the Time (Mus musculus [4]) was 3.2 min, the Time (Mus musculus [5]) was 2.3 min and the Time (Mus musculus [6]) was 3.2 min. It also gave a Time (Mus musculus [7]) of 11.2 min.
For `CCCN(CCCc1ccccc1)CCc1ccc(O)c(O)c1.Cl`, the Time (Mus musculus [8]) was 7.6 min, the ED50 (Mus musculus [2]) was 9 mg/kg and the Time (Mus musculus [9]) was 6.4 min. For the same compound, the Time (Mus musculus [10]) was 18.2 min and the Time (Mus musculus [11]) was 5.8 min.
In the case of `CCCCCN(CCCC)CCc1ccc(O)c(O)c1`, the Activity (Mus musculus [12]) is reported as “inactive”.
Compound `Br.CCCCN(CCCC)C1CCc2cc(O)c(O)cc2C1` (configuration not stated) has an ED50 (Mus musculus [2]) of 44 mg/kg, a Time (Mus musculus [13]) of 1 min and a Time (Mus musculus [14]) of 4.1 min. It also gave a Time (Mus musculus [15]) of 8.8 min, a Time (Mus musculus [16]) of 13.7 min and a Time (Mus musculus [17]) of 5.3 min. The Time (Mus musculus [18]) was 1.6 min.
Compound `CCC(C)N(CCc1ccc(O)c(O)c1)C(C)CC.Cl` (configuration not stated) has a Time (Mus musculus [19]) of 7 min, a Time (Mus musculus [20]) of 5 min and a Time (Mus musculus [21]) of 5.2 min. The Activity (Mus musculus [22]) was “inactive”, the Time (Mus musculus [23]) was 1.8 min and the Activity (Mus musculus [24]) was “inactive”. The Time (Mus musculus [25]) was 10.8 min, the Time (Mus musculus [26]) was 7 min and the Activity (Mus musculus [27]) was “inactive”.
In the case of `CC(C)CNCCc1ccc(O)c(O)c1`, the Activity (Mus musculus [12]) is reported as “inactive”.
`CNCCc1ccc(O)c(O)c1` was tested, and the Activity (Mus musculus [28]) was “inactive”.
With `Oc1ccc(CCNCCc2ccccc2)cc1O` the Activity (Mus musculus [29]) was “inactive”.
Work on `CCCN(CCc1ccc(O)c(O)c1)Cc1ccccc1.Cl` yielded a Time (Mus musculus [30]) of 5.7 min, an ED50 (Mus musculus [2]) of 21 mg/kg and a Time (Mus musculus [31]) of 5.2 min. It also gave a Time (Mus musculus [32]) of 7.8 min and a Time (Mus musculus [33]) of 26.6 min.
With `CCCN(CCC)CCc1ccc(O)c(O)c1.Cl` the ED50 (Mus musculus [2]) was 16 mg/kg, the Time (Mus musculus [34]) was 3.7 min and the Time (Mus musculus [35]) was 3.1 min. For the same compound, the Time (Mus musculus [36]) was 21.9 min, the Time (Mus musculus [37]) was 6.2 min and the Time (Mus musculus [38]) was 13.9 min. For the same compound, the Time (Mus musculus [39]) was 1.8 min.
With `CCCCN(CCc1ccccc1)CCc1ccc(O)c(O)c1` the Activity (Mus musculus [40]) was “inactive”.
Compound `CCCCN(C)CCc1ccc(O)c(O)c1.Cl` has a Time (Mus musculus [1]) of 3.1 min, an ED50 (Mus musculus [2]) of 61 mg/kg and a Time (Mus musculus [3]) of 2.3 min. For the same compound, the Time (Mus musculus [4]) was 1.3 min, the Time (Mus musculus [5]) was 3.7 min and the Time (Mus musculus [6]) was 0.4 min. For the same compound, the Time (Mus musculus [7]) was 2.2 min.
`CCCCN(CCC)CCc1ccc(O)c(O)c1.Cl` showed an ED50 (Mus musculus [2]) of 8.6 mg/kg, a Time (Mus musculus [41]) of 3.7 min and a Time (Mus musculus [42]) of 25.8 min. For the same compound, the Time (Mus musculus [43]) was 3.7 min and the Time (Mus musculus [44]) was 6.4 min.
